Results: paper PMC6957258 (Bioorganic & medicinal chemistry, 2013)
pIC50: −log10 of the molar value. Read-outs that look alike come from different tables or passages of the source.

How the values were obtained:
human TRPV1 [1] = target: T1, human TRPV1 (Homo sapiens, UniProt Q8NER1); assay: FLIPR antagonism of pH activation, hTRPV1 in CHO cells; format: cell-based; details: read-out: IC50 [pH], inhibition of pH activation
[2] = tested on: capsaicin-induced hypothermia; assay: Capsaicin-induced hypothermia in mice; format: in vivo; details: for inhibition of the effect of capsaicin on body temperature: 0.3 mg/Kg po 15 min before capsaicin 3 mg/Kg ip
Summary of the method: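 Mice, n = 5 per group. Body temperature (°C) was recorded after capsaicin challenge, with readings taken up to 60 min. Data are given as mean ± SEM and compared with vehicle-treated animals, with significance at p < 0.05.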

[3] = tested on: CCI-induced cold allodynia (neuropathic pain model); details: rat, po; cited from earlier work
human TRPV1 [4] = target: T1, human TRPV1; assay: FLIPR antagonism of capsaicin; format: cell-based
[5] = tested on: capsaicin-induced hypothermia; details: mice; cited from earlier work

T1 sequence (Q8NER1 whole entry): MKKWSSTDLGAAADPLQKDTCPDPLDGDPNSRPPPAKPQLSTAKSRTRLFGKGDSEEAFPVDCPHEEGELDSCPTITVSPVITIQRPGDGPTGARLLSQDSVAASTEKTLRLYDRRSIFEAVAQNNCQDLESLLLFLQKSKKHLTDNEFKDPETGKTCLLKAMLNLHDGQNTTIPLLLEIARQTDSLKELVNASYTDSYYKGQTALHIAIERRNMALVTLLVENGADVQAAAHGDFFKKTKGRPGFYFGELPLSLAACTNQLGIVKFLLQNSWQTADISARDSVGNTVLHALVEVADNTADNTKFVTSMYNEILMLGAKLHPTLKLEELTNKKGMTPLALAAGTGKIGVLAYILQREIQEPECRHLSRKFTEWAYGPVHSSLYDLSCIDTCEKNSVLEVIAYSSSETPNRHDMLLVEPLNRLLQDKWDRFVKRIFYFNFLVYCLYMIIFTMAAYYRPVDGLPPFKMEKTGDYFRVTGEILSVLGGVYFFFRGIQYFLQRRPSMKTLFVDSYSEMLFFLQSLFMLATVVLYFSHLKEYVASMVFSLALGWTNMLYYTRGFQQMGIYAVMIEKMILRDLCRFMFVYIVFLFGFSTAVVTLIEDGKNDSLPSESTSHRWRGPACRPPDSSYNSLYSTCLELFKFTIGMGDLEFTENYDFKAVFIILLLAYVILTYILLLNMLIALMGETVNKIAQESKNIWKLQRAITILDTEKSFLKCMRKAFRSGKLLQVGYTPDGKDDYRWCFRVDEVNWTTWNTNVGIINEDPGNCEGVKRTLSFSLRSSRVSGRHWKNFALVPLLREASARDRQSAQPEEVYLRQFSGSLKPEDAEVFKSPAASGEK

| SMILES | pIC50 (human TRPV1 [1]) | other results |
| --- | --- | --- |
| C[C@@H](C(=O)NCc1ccc(C(F)(F)F)nc1SC1CCCCC1)c1ccc(NS(C)(=O)=O)c(F)c1 [24R, (R)-N-((2-(Cyclohexylthio)-6-(trifluoromethyl)pyridin-3-yl)methyl)-2-(3-fluoro-4-(methylsulfonamido)phenyl)propanamide] | < 6.00 | – |
| C[C@H](C(=O)NCc1ccc(C(F)(F)F)nc1SC1CCCCC1)c1ccc(NS(C)(=O)=O)c(F)c1 [24S, (S)-N-((2-(Cyclohexylthio)-6-(trifluoromethyl)pyridin-3-yl)methyl)-2-(3-fluoro-4-(methylsulfonamido)phenyl)propanamide] | – | effect on capsaicin-induced hypothermia [2]: blocked capsaicin-induced hypothermia; inhibition of the effect of capsaicin on body temperature ([2]; at 15 min): partial inhibition; inhibition of the effect of capsaicin on body temperature ([2]; at 30 min): completely inhibited |
| C[C@H](C(=O)NCc1ccc(C(C)(C)C)cc1)c1ccc(NS(C)(=O)=O)c(F)c1 [compound 1] | – | ED50 anti-allodynic efficacy [3]: 26.6 mg/kg |
| CC1CCN(c2nc(C(F)(F)F)ccc2CNC(=O)[C@@H](C)c2ccc(NS(C)(=O)=O)c(F)c2)CC1 [compound 2] | – | fold better than prototype 1 for CAP antagonism (human TRPV1 [4]; ratio versus 1): approximately 100 fold; effect on capsaicin-induced hypothermia [5]: blocked capsaicin-induced hypothermia; ED50 anti-allodynic efficacy [3]: 0.9 mg/kg |
| CC(C(=O)NCc1ccc(C(F)(F)F)nc1SCC(F)(F)F)c1ccc(NS(C)(=O)=O)c(F)c1 (centres unmarked) [compound 11, 2-(3-Fluoro-4-(methylsulfonamido)phenyl)-N-((2-(2,2,2-trifluoroethylthio)-6-(trifluoromethyl)pyridin-3-yl)methyl) propanamide] | < 6.00 | – |
| CC(C(=O)NCc1ccc(C(F)(F)F)nc1SCCC(=O)O)c1ccc(NS(C)(=O)=O)c(F)c1 (centres unmarked) [compound 20, 3-(3-((2-(3-Fluoro-4-(methylsulfonamido)phenyl)propanamido)methyl)-6-(trifluoromethyl)pyridin-2-ylthio) propanoic acid] | < 6.00 | – |
| CC(C(=O)NCc1ccc(C(F)(F)F)nc1SCCC(=O)N1CCCC1)c1ccc(NS(C)(=O)=O)c(F)c1 (centres unmarked) [compound 22, 2-(3-Fluoro-4-(methylsulfonamido)phenyl)-N-((2-(3-oxo-3-(pyrrolidin-1-yl)propylthio)-6-(trifluoromethyl)pyridin-3-yl)methyl)propanamide] | < 6.00 | – |
| CC(C(=O)NCc1ccc(C(F)(F)F)nc1SC1CCCC1)c1ccc(NS(C)(=O)=O)c(F)c1 (centres unmarked) [compound 23, N-((2-(Cyclopentylthio)-6-(trifluoromethyl)pyridin-3-yl)methyl)-2-(3-fluoro-4-(methylsulfonamido)phenyl)propanamide] | < 6.00 | – |
| CC(C(=O)NCc1ccc(C(F)(F)F)nc1[S+]([O-])C1CCCCC1)c1ccc(NS(C)(=O)=O)c(F)c1 (centres unmarked) [compound 25, N-((2-(Cyclohexylsulfinyl)-6-(trifluoromethyl)pyridin-3-yl)methyl)-2-(3-fluoro-4-(methylsulfonamido)phenyl)propanamide] | < 6.00 | – |
| CC(C(=O)NCc1ccc(C(F)(F)F)nc1S(=O)(=O)C1CCCCC1)c1ccc(NS(C)(=O)=O)c(F)c1 (centres unmarked) [compound 26, N-((2-(Cyclohexylsulfonyl)-6-(trifluoromethyl)pyridin-3-yl)methyl)-2-(3-fluoro-4-(methylsulfonamido)phenyl)propanamide] | < 6.00 | – |
| CC(C(=O)NCc1ccc(C(F)(F)F)nc1SC1CCCCC1C)c1ccc(NS(C)(=O)=O)c(F)c1 (centres unmarked) [compound 28, 2-(3-Fluoro-4-(methylsulfonamido)phenyl)-N-((2-(2-methylcyclohexylthio)-6-(trifluoromethyl)pyridin-3-yl)methyl)propanamide] | < 6.00 | – |
| CCC1CCC(Sc2nc(C(F)(F)F)ccc2CNC(=O)C(C)c2ccc(NS(C)(=O)=O)c(F)c2)CC1 (centres unmarked) [compound 29, N-((2-(4-Ethylcyclohexylthio)-6-(trifluoromethyl)pyridin-3-yl)methyl)-2-(3-fluoro-4-(methylsulfonamido)phenyl)propanamide] | < 6.00 | – |
| CC(C(=O)NCc1ccc(C(F)(F)F)nc1SCC1CCCCC1)c1ccc(NS(C)(=O)=O)c(F)c1 (centres unmarked) [compound 31, N-((2-(Cyclohexylmethylthio)-6-(trifluoromethyl)pyridin-3-yl)methyl)-2-(3-fluoro-4-(methylsulfonamido)phenyl)propanamide] | – | fold less potent than 24 (human TRPV1 [4]; ratio of Ki(CAP) versus 24): 2.5 fold |
| CC(C(=O)NCc1ccc(C(F)(F)F)nc1SCc1ccco1)c1ccc(NS(C)(=O)=O)c(F)c1 (centres unmarked) [compound 37, 2-(3-Fluoro-4-(methylsulfonamido)phenyl)-N-((2-(furan-2-ylmethylthio)-6-(trifluoromethyl)pyridin-3-yl)methyl)propanamide] | < 6.00 | – |
| CC(C(=O)NCc1ccc(C(F)(F)F)nc1SCc1cccs1)c1ccc(NS(C)(=O)=O)c(F)c1 (centres unmarked) [compound 38, 2-(3-Fluoro-4-(methylsulfonamido)phenyl)-N-((2-(thiophen-2-ylmethylthio)-6-(trifluoromethyl)pyridin-3-yl)methyl)propanamide] | < 6.00 | – |
| CC(C)C[C@H](CN)CC(=O)O [pregabalin] | – | ED50 anti-allodynic efficacy [3]: 42.2 mg/kg |
